# Screening data as filed in PubChem BioAssay.
# PglD inh: C. jejuni PglD acetyltransferase inhibitors, primary screen, biochemical, DTNB colorimetric, single point. UDP-N-acetylbacillosamine N-acetyltransferase PglD (Campylobacter jejuni). purified PglD enzyme, DTNB colorimetric CoA detection. inhibition, % at 12.5 µM. hit rate 0.098% among 360,000. AID 602405, 2012; in the data active = inhibition above about 16%, passing the limit was not always enough
# Env fusion inh: inhibitors of HIV-1 Env-driven cell-cell fusion, primary screen, HeLa-JRFL effector, CEM21 target cells, luciferase. hit rate 1.1% among 360,000. AID 651610, 2012. inhibition, % at 12.3 µM;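 active = mean replicate inhibition score of at least 50 and every replicate individually at or above 50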;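 note: 0% = plate neutral controls and 100% = maraviroc near 300 nM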
# Glyco luc inh: increase of ERlucT glycosylation luciferase signal, primary screen, N-linked glycosylation inhibitor project, D54 ERlucT cells, luminescence, set 2; hit rate 0.23% among 360,000; D54 ERlucT glycosylation luciferase reporter, 24 h; percent of 100 nM tunicamycin response; reporter increase, % at 12.5 µM; AID 588692, 2011;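 active = mean luciferase reporter signal, scaled so untreated is 0 and the glycosylation-blocking control 100, at or above a set limit in every replicate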;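 note: luciferase carries N-glycosylation sites so blocking glycosylation raises the light; 0% = median of neutral control wells and 100% = median of 100 nM tunicamycin wells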
# Rtt109 Vps75: inhibitors of C. albicans Rtt109/Vps75 HAT, primary screen, biochemical, ThioGlo CoA-SH fluorescence, plate reader. AID 540336, 2011. hit rate 0.16% among 330,000. inhibition, % at 34.9 µM. purified Rtt109/Vps75, 4 h;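 active = inhibition of at least 50% in every replicate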
# SR-BI DiI inh: inhibitors of SR-BI mediated HDL lipid uptake, primary screen, ldlA[mSR-BI] cells, fluorescence, single point | Scavenger receptor class B member 1 (Mus musculus), Q61009 | ldlA[mSR-BI] CHO cells, DiI-HDL uptake fluorescence, 3 h | inhibition, % at 12.5 µM | hit rate 0.96% among 320,000 | AID 488896, 2010;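 active = mean replicate inhibition of at least 70% and a set share of replicates each scoring 70 or more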;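 note: 0% = median of neutral control wells and 100% = median of positive control wells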
# Target sequence (Q61009 whole entry, looked up): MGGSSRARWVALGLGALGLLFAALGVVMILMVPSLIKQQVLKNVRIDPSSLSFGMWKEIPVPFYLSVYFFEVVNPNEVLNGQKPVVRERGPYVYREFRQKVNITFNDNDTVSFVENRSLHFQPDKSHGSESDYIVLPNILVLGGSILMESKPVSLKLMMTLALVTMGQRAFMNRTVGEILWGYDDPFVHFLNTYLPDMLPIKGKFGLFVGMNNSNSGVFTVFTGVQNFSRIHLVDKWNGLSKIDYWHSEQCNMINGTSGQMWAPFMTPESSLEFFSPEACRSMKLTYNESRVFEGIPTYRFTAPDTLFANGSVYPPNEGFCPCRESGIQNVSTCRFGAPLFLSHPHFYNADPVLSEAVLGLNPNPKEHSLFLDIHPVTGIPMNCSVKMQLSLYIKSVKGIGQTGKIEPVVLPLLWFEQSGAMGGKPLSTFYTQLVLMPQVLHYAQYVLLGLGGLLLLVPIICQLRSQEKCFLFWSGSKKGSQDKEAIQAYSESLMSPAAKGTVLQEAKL
# SR-BI uptake up: activators of SR-BI mediated DiI-HDL uptake, primary screen, ldlA[mSR-BI] CHO cells, DiI fluorescence; hit rate 0.096% among 320,000; 3 h; 100 = double the neutral-control signal; AID 504775, 2011; activation, % at 12.5 µM;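 active = mean replicate activation of at least 60% and every replicate at or above 60%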;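 note: 0% = median plate neutral-control signal and 100% = twice that signal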
#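 material = CHO ldlA[mSR-BI] cells | medium = Ham's F12 with 0.5% BSA, HEPES 25 mM, pH 7.4 | reagent = fluorescent DiI-HDL, 10 µg/mL final | compound dosing = single-point compound dose | incubation = 3 h, 37 °C | measured by = bottom-read fluorescence, 550/595 nm | measure = HDL uptake via cellular fluorescence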
# Starred values were filed as active, the others as inactive; . = no result shown; ! = not active in a repeat; [ ] = remark or other dose. In the library only some 1.9% were active in any assay of this set; here they are far more common.
SMILES,PglD inh,Env fusion inh,Glyco luc inh,Rtt109 Vps75,SR-BI DiI inh,SR-BI uptake up
CCOc1ccccc1NC(=O)NC1CCCc2ccccc21 (stereo not given),3.2,59.1*,-3.9,24.7,79.1*,-79.1
COc1cccc(-c2nc(NCc3ccccc3)c3ccccc3n2)c1O,2.7,6.9,6.1,3.0,61.1,-61.1
COc1cc(/C=N/N(C)c2ccccc2)ccc1O,1.9,-244.7,-5.5,.,26.0,-26.0
O=C(CCl)N=c1sccn1Cc1ccccc1Cl,-5.6,133.7*,-0.2,-0.8,-10.7,10.7
O=C1Nc2ccccc2N=C(c2ccc3c(c2)OCO3)C1N(C(=O)c1ccc2ccccc2c1)C1CC1 (stereo not given),4.0,55.6*,0.8,.,.,.
CCNC(=O)Nc1ccc2c(c1)C(=O)N(C)[C@@H]1CC[C@H](CC(=O)Nc3ccccc3)O[C@H]1CO2,-0.3,-5.6[16.7 µM],.,.,.,.
OCc1ccc(N=Nc2ccccc2)cc1,-0.2,-80.4,-8.6,5.1,-7.4,7.4
COc1ccc(CN(C)C[C@@H]2Oc3c(NS(=O)(=O)c4ccc(C)cc4)cccc3C(=O)N([C@@H](C)CO)C[C@@H]2C)cc1,0.0,.,.,.,.,.
Cc1cnc2c(N)cc(C)c(C)c2c1,.,77.3*,-2.7,.,.,.
Cc1noc(C)c1S(=O)(=O)N(C)C[C@H]1Oc2ccc(NC(=O)Nc3ccc4c(c3)OCO4)cc2CC(=O)N([C@H](C)CO)C[C@H]1C,-0.6,16.5[16.7 µM],.,.,.,.
O=C(Nc1cccc(-c2csc(Nc3cccc(C(F)(F)F)c3)n2)c1)c1cc([N+](=O)[O-])cc(C(F)(F)F)c1,-1.3,15.0,-7.2,-6.6,106.6*,-106.6
C[C@@H]1CN([C@H](C)CO)C(=O)c2cc(NC(=O)Nc3ccc(C(F)(F)F)cc3)ccc2O[C@@H](C)CCCCO[C@@H]1CN(C)Cc1ccc(Cl)c(Cl)c1,-2.9,8.4[16.7 µM],.,.,.,.
Cc1ccc(C)c(NC(=O)CCc2c(C)nn(-c3ccc(N4CCCCC4)nn3)c2C)c1,4.4,-9.3,-1.1,1.1,83.0*,-83.0
COc1cc(/C=C/C(=O)OCC(=O)N2CCN(S(=O)(=O)c3ccc(C)cc3C)CC2)ccc1OC(F)F,-0.3,.,-3.1,9.0,78.1*,-78.1
C[C@@H]1CN([C@H](C)CO)C(=O)c2c(c3ccccc3n2C)-c2ccccc2CO[C@H]1CN(C)C(=O)Cc1ccccc1,-1.0,-32.2,-1.8,.,.,.
CNC(=O)C[C@H]1CC[C@@H]2[C@H](COc3ccc(NC(=O)NCc4ccccc4)cc3C(=O)N2C)O1,-1.1,-11.7[16.7 µM],.,.,.,.
O=C(NC(=S)NCc1ccccc1)c1ccccc1,.,-23.8,-0.4,.,-65.0,65.0*
CCOc1cc([N+](=O)[O-])cc(/C=N/NC(=O)c2c(-c3ccccc3)noc2C)c1O,-6.2,.,0.6,2.5,72.0*,-72.0
CC(=O)c1ccc(NC(=O)Nc2ccc([N+](=O)[O-])cc2)cc1,.,10.9,1.3,-6.5,-18.6,18.6
Cc1ccc(C(=O)NCCCNC(=O)COc2ccc(C)c(C)c2)cn1,1.1,7.2,1.7,55.2*,.,.
COc1ccc(C(=O)Nc2ccc(N3CCN(C(=O)c4cccs4)CC3)cc2)cc1Br,-4.9,3.2,-5.2,-5.7,72.2*,-72.2
O=C(N/N=C/c1ccc(OC(F)F)cc1OC(F)F)c1ccc(Br)cc1,0.4,-8.1,0.3,0.0,53.2,-53.2
CC[C@H](C)C(=O)O[C@H]1C[C@@H](C)C=C2C=C[C@H](C)[C@H](CC[C@@H]3C[C@@H](O)CC(=O)O3)[C@H]21,0.9,.,69.2*!,9.3,-4.0,18.3
C[C@H](CO)N1C[C@H](C)[C@@H](CN(C)S(=O)(=O)c2ccc(C#N)cc2)OCc2ccccc2-c2ccccc2C1=O,-3.8,.,.,.,.,.
O=C(CSc1nc2ccsc2c(=O)n1Cc1ccc(C(=O)O)cc1)NCC1CCCO1 (stereo not given),-3.9,-2.7,-0.4,8.1,-11.5,11.5
SMILES,PglD inh,Env fusion inh,Glyco luc inh,Rtt109 Vps75,SR-BI DiI inh,SR-BI uptake up
C[C@@H]1CN([C@@H](C)CO)C(=O)c2cc(NS(=O)(=O)c3ccc(Cl)cc3)ccc2O[C@@H]1CN(C)CC1CCCCC1,0.5,-23.2[16.7 µM],.,.,.,.
CCc1ccc2oc(C(=O)NCc3ccncc3)c(C)c2c1,-0.1,62.0*,-2.6,10.5,20.8,-20.8
COc1ccc(NC(=O)/C(C#N)=C/c2ccc(OCCN3CCOCC3)c(OC)c2)c(OC)c1,4.6,.,2.1,3.7,74.9*,-74.9
CCc1ccc(Nc2n[n+](-c3ccccc3)c(-c3c(Cl)cccc3Cl)s2)cc1,-1.5,69.6*,9.1,12.0,27.9,-27.9
O=C1NCCc2c1[nH]c1ccc([N+](=O)[O-])cc21,.,66.5*,-7.6,8.0,-3.5,3.5
O=C(CCN1CCc2ccccc2C(c2ccccc2)C1)c1ccc2c(c1)OCCO2 (stereo not given),.,.,1.8,14.0,7.6,-7.6
Cc1ccc(S(=O)(=O)N[C@H]2CC[C@H](CCNC(=O)Cc3ccccn3)O[C@@H]2CO)cc1,0.5,12.3[16.7 µM],.,.,.,.
Cc1n[nH]c(C)c1S(=O)(=O)N1CCCC(C(=O)N2CCN(c3ccc(Cl)cc3)CC2)C1 (stereo not given),-1.6,28.6,-4.8,11.4,28.4,-28.4
C[C@@H]1CN([C@@H](C)CO)C(=O)Cc2cc(NS(=O)(=O)c3cccs3)ccc2O[C@H]1CN(C)S(=O)(=O)c1ccccc1,1.2,-10.6[16.7 µM],.,.,.,.
Cc1c(NC(=O)c2cc(-c3ccc(F)cc3)nc3ccccc23)c(=O)n(-c2ccccc2)n1C,.,7.6,-0.5,-2.7,86.4*,-86.4
COC(=O)[C@]12C[C@H](CC(=O)NCc3ccccc3)C(=O)N(Cc3ccccc3)C1=C[C@H](C(C)(C)C)O[C@@H]2C,.,9.7,.,.,.,.
NC(=S)NN=C1CCCCCCCCCC1,-4.9,.,-1.0,-0.9,75.8*,-75.8
Cc1ccc(S(=O)(=O)N(C)C[C@H]2Oc3cc(C#Cc4ccccc4)ccc3S(=O)(=O)N([C@@H](C)CO)C[C@H]2C)cc1,-0.9,-72.9[16.7 µM],.,.,.,.
COc1ccc(C(=O)Nc2ccc(N3CCCC3)cc2)cc1OC,-2.2,-53.7,0.5,-0.6,74.0*,-74.0
O=C(C1CCN(c2ncnc3c2nc2n3CCCCC2)CC1)N1CCN(c2ccccc2F)CC1,0.1,5.0,-1.7,3.1,29.5,-29.5
